# Screens deposited in PubChem by several laboratories.
# This is a sample that favours compounds with a hit; in the whole collection about 3.2% have one here.
# DAX1 inh-1 – inhibitors of human orphan nuclear receptor DAX1 (NR0B1); P51843; HEK293 Gal4-DAX1 luciferase reporter, luminescence; inhibition, % at 6.75 µM; 340,000 tested, 0.99% active; AID 504766;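 active = inhibition above the mean over all tested compounds plus 3 SD, cut at about 4.2% in these data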;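 also: 0% = DAX1-transfected cells with DMSO and 100% = empty-vector control cells with DMSO; inhibition shows as a rise in luminescence from relieved DAX1 repression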
# DAX1 inh-2 – inhibitors of DAX1 repression of SF-1 activated StAR promoter. AID 652010. 370,000 tested, 1.1% active. HEK293T StAR-luciferase reporter, SF-1/DAX-1 repression relief. inhibition, % at 6.8 µM;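 active = inhibition above the mean over all tested compounds plus 3 SD, cut at about 3.6% in these data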;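 also: 0% = DAX-1 cells with DMSO and 100% = cells lacking DAX-1 with DMSO; higher inhibition means more luminescence from relief of DAX-1 repression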
# NR2E3 ag-1 – human photoreceptor-specific nuclear receptor agonism | inhibition of corepressor binding, % at 3.98 µM | Q9Y5X4 | CHO-S Gal4-NCOR/VP16-NR2E3 two-hybrid, luciferase | 360,000 tested, 0.35% active;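 active = inhibition above the mean of all tested compounds plus 3 SD, cut at about 70% in these data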;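 also: 0% = DMSO with NR2E3 transfected cells and 100% = cells lacking NR2E3 construct; higher means lower luciferase signal from less NR2E3 corepressor binding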
# NR2E3 ag-2 – NR2E3 (human) agonism. GST-NR2E3/biotin-RetCOR TR-FRET, 1536-well. Q9Y5X4. AID 2300. 320,000 tested, 0.12% active. inhibition of corepressor binding, % at 4.78 µM;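 active = percent inhibition above the cutoff of mean plus 3 SD of all tested compounds, set per screening campaign, cut at about 20% in these data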;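 also: 0% = DMSO wells and 100% = biotin wells as full block of FRET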
#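 System: GST-NR2E3 and biotin-RetCOR proteins; probe or stimulus: 7 nM biotin-RetCOR; doses: compound at 4.8 µM, single dose; schedule: Compound–protein incubation for 5 h at 4 °C; detection: time-resolved FRET; read-out: percent inhibition; controls: biotin wells as high control, 0.6% DMSO wells as low control; format: 1536-well plates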
# SMARCA2 activ – activators of SMARCA2 function. 370,000 tested, 1% active. MG213 cells, MMTV-luciferase reporter, dexamethasone, overnight. activation, % at 9.1 µM. AID 652017; in the data active = activation above about 7.8%;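 also: 0% = vehicle wells and 100% = reference activator wells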
# GASC-1 inh – blocks human GASC-1 demethylase activity; inhibition, % at 2.35 µM; GST-JMJD2C(1-420) H3K9me3 demethylation, DELFIA europium; 330,000 tested, 0.069% active; AID 2099; Q9H3R0;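 active = more than half of a compound's replicate wells show inhibition beyond 50%, single wells judged on their own value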;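 also: signal counts dimethyl H3K9 product captured on neutravidin plate; 0% = median of DMSO wells and 100% = 0.3 times that DMSO median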
# Target sequence (Q9H3R0 1-420 limits assumed): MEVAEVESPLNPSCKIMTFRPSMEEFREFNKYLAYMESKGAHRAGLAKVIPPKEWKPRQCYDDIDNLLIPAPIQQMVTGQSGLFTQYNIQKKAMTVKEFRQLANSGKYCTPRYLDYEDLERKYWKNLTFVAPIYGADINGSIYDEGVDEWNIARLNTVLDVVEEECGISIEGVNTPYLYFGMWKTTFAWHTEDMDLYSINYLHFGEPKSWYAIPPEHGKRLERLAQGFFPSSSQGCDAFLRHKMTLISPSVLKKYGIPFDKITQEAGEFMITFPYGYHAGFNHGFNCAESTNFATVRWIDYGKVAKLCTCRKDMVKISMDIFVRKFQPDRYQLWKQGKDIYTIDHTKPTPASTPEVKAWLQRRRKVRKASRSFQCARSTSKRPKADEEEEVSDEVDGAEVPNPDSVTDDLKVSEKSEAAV
# * = called active by the depositor; nt = no result shown.
SMILES,DAX1 inh-1,DAX1 inh-2,NR2E3 ag-1,NR2E3 ag-2,SMARCA2 activ,GASC-1 inh
COc1cccc(/C=N/NC(=S)NC2CC3CC2C2C=CCC32)c1O (stereo not given),3,0,8,-3,1,-5
C[N+]1=C(N)NC2=C3CCCCC3n3c(=O)n(-c4ccccc4)c(=O)n3C2C1 (stereo not given),nt,0,nt,nt,-4,nt
N/C(=N\OC(=O)/C=C/c1ccccc1)c1ccccc1,3,4.3*,-111,2,3,0
COc1ccc(S[C@]2(C(=O)N(C)C)CC(=O)N(c3ccsc3)[C@@H]2c2ccc(OC)cc2)cc1,nt,-1,nt,nt,-4,nt
O=C(CSc1nc2ccccc2nc1N1CCCC1)N1CCN(c2cccc(C(F)(F)F)c2)CC1,nt,0,nt,nt,5,nt
C=C(C)CSc1nc2sc(C)c(C)c2c(=O)n1C,nt,-1,nt,nt,-3,nt
N#C/C(=C(/O)c1ccco1)c1nc2ccccc2[nH]1,5.0*,3.9*,-23,1,4,-1
O=C1C=CC(=O)N1c1ccccc1N1C(=O)C=CC1=O,4.3*,4.0*,-28,nt,6,nt
Cc1c(CC(=O)NCCCC(=O)O)c(=O)oc2c(C)c3oc4c(c3cc12)CCCC4,4.9*,0,-18,1,-1,-8
CN(C)c1c(F)cc(C(=O)NCc2ccccc2)cc1F,4.3*,0,-4,-3,-6,4
Cc1ccc(C(=O)Nc2nc3ccccc3n2CCN2CCCC2)cc1,1,4.3*,-158,1,4,-41
C[C@H](O)[C@@H]1CN2CCc3c([nH]c4c(-c5ccccc5)cccc34)[C@@H]2C[C@@H]1N(C)C(=O)c1ccco1,nt,-1,nt,nt,1,nt
COc1cc(NC(=O)C2CCCN(S(=O)(=O)c3cc(OC)ccc3OC)C2)cc(OC)c1 (stereo not given),nt,0,nt,nt,-7,nt
N#Cc1cccc(NC(=O)OC2CCC23CCC(c2ccccc2)CC3)c1 (stereo not given),nt,-2,nt,nt,-3,nt
Cc1ccc(CN2CCCCC(NC(=O)c3c(F)cccc3F)C2=O)cc1 (stereo not given),nt,-1,nt,nt,-2,nt
Clc1ccccc1CSc1ncn(-c2ccccc2)n1,4,2,-90,4,5,-9
NS(=O)(=O)c1ccc(CNC(=O)/C=C/c2ccccc2[N+](=O)[O-])cc1,4.4*,-1,-17,-2,-2,-44
CC1(C)Cc2c(sc(NC(=O)Nc3ccccc3)c2C(N)=O)CO1,5.1*,1,-104,-3,2,-6
COc1ccccc1NS(=O)(=O)c1ccc2c(c1)NC(=O)C(C)S2 (stereo not given),0,0,14,-1,-2,10
CC(=O)c1ccc(N2CCN(S(=O)(=O)c3ccc4c(c3)CC(C)N4C(=O)C3CC3)CC2)cc1 (stereo not given),0,-2,-16,0,-1,-1
CCOC(=O)C1=C(C)C(c2ccccc2O)NC(=O)N1 (stereo not given),6.0*,0,-22,0,-1,10
CCOC(=O)[C@]12CCCC3=C1N(CCC3)C(=O)[C@@H](CC(=O)NCCCCc1ccccc1)C2,nt,-1,nt,nt,-5,nt
Oc1ccc(-c2csc(Nc3ccccn3)n2)cc1,4.7*,1,-120,1,3,5
Nc1nc(COc2ccccc2)cs1,1,1,-11,1,7.9*,3
O=C(NC(=S)NCc1cccnc1)c1cccc2ccccc12,6.1*,0,-12,3,1,5
SMILES,DAX1 inh-1,DAX1 inh-2,NR2E3 ag-1,NR2E3 ag-2,SMARCA2 activ,GASC-1 inh
COc1ccc(CCNC(=O)CN(c2ccccc2OC)S(C)(=O)=O)cc1,2,0,8,0,0,23
Nc1nnc(-c2cc3ccccc3oc2=O)s1,0,2,-99,5,7.9*,3
COc1ccc(Cl)cc1C(=O)CSc1nnnn1C1CCCC1,1,1,-2,3,2,7
CCSc1nnc(NC(=O)C2CCCCC2)s1,4.7*,1,-10,1,4,-1
C=CS(=O)(=O)N(Cc1ccc(C)cc1)[C@@H](CO)C(=O)OC,nt,-3,nt,nt,-1,nt
O=C1CCc2cccc(O)c2N1,4.9*,-1,6,nt,-4,nt
CC(=O)c1ccc(N2CCN(C(=O)[C@H](C)NC(=O)c3ccccc3Cl)CC2)cc1,6.0*,1,0,4,-1,7
COc1ccc(CCNC2CC(=O)N(CCc3ccccc3)C2=O)cc1 (stereo not given),4.5*,0,12,-2,-4,3
COC(=O)c1sc(NC(=O)c2cc3c(s2)CCCC3)nc1C,0,2,-89,6,5,60*
O=C1CCCC2=C1C(c1ccc(OS(=O)(=O)c3ccc(Cl)cc3)cc1)C1=C(CCCC1=O)O2,7.2*,0,-5,2,-1,57*
COC(=O)[C@]12C[C@H](CC(=O)NCc3cccs3)C(=O)N(Cc3cccc4ccccc34)C1=C[C@H](C(C)(C)C)O[C@@H]2C,nt,-2,nt,nt,-2,nt
COc1ccc2sc(-c3ccccc3OC)c(-c3ccc(SC)cc3)c2c1,nt,3.8*,1,nt,-4,nt
CCOC(=O)[C@@]12CN(C(=O)OC(C)(C)C)CC=C1N(Cc1ccc(OC)cc1)C(=O)[C@H]2CC(=O)N1CCN(C(=O)C2CC2)CC1,nt,0,nt,nt,4,nt
CC(=O)N1CCc2cc(S(=O)(=O)N3CCOCC3)ccc21,4.6*,0,6,1,-1,4
COc1ccc(/C=C2\SC(=O)N(CC(=O)Nc3ccc(O)cc3)C2=O)cc1OC,0,0,-26,nt,-5,3
O=C(O)c1ccc(N/N=C/c2ccc(F)c(F)c2)cc1,-2,4,-117,-4,4,2
Cc1cc(C)c2c(CN3CCC(C)CC3)cc(=O)oc2c1C,4.8*,0,-19,-3,0,1
COc1cc(/C=N/Nc2ccc(C(=O)O)cc2)cc(OC)c1OC,4.3*,2,-77,-4,4,-8
Cc1nc2ccccc2n1CC(O)COC1CCCCC1 (stereo not given),0,nt,-12,0,nt,6
Fc1cccc(F)c1/C=N/N1CCOCC1,1,0,-20,2,7.9*,37
CCCC[C@H]1C2CC(OC(=O)Nc3ccccc3OC)C(C2)[C@H]2CCCCN21 (stereo not given in full),nt,1,nt,nt,-2,nt
C=CCNC(=O)/C(C#N)=C/c1ccccc1OCc1ccc(C(=O)OC)cc1,-1,-1,-9,3,2,13
